# Results as given in ChEMBL document CHEMBL4257452, “A mini-library system to investigate non-essential residues of lipid-phosphatidylserine (PS) binding peptide-peptoid hybrid PPS1” (Medchemcomm, 2017).
# Calls of active or inactive are those of the source. The calls are words filed in the database; no cut-off is given here. Starred links: 1 amine or outer side, 2 acyl side, 3 side chain; linkers in the order of their positions; H or OH if unused. Positions of bridges follow the written chain, without caps; N, C: chain ends. Non-standard residues stand in square brackets, D forms with d. Residues, ends and D or L forms follow the SMILES beside them. Chains are numbered I, II in the order given. Gly(N-piperonyl) = O=C(O)CNCc1ccc2c(c1)OCO2; N(4-MeOBn)Gly = COc1ccc(CNCC(=O)O)cc1; X11 = Nc1ccc(CN(CC(=O)[*:2])[*:1])cc1; X3 = CC(c1ccccc1)N(CC(=O)[*:2])[*:1]; X9 = O=C(CN(CCOc1ccccc1)[*:1])[*:2]; Nrpe = C[C@@H](NCC(=O)O)c1ccccc1; X10 = CCC(C)CN(CC(=O)[*:2])[*:1]; X7 = O=C(CN(c1nccs1)[*:1])[*:2]; X6 = CCC(C)N(CC(=O)[*:2])[*:1]; NcPrGly = O=C(O)CNC1CC1; Sar = CNCC(=O)O
# Test system: HCC4017
# Assay: Cytotoxicity against human HCC4017 cells assessed as reduction in cell viability at 20 uM after 24 hrs by MTS assay
# Assay type: functional, cell-based
# How it was run: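 HCC4017 cells (RPMI, 5% FBS) and HBEC-3KT normal lung cells (KSFM with recombinant human EGF and bovine pituitary extract) were plated at 10 000 cells/well in triplicate and left to adhere overnight. They were exposed to 1 or 20 μM compound for 24 h. MTS reagent was then added for 2 h and absorbance read at 490 nm. Viability is % of untreated control wells.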
row,Compound,Activity
1,COc1ccc(CN(CC(=O)N(CC(=O)NC(CCCCN)C(=O)NC(CCCCN)C(=O)NC(CCSC)C(=O)NCCCCC(NC(=O)C(CCSC)NC(=O)C(CCCCN)NC(=O)C(CCCCN)NC(=O)CN(Cc2ccc(N)cc2)C(=O)CN(Cc2ccc(OC)cc2)C(=O)CN(C(=O)CN(Cc2ccc3c(c2)OCO3)C(=O)CNC(C)c2ccccc2)C(C)c2ccccc2)C(N)=O)Cc2ccc(N)cc2)C(=O)CN(C(=O)CN(Cc2ccc3c(c2)OCO3)C(=O)CNC(C)c2ccccc2)C(C)c2ccccc2)cc1 (configuration not stated) (I: H-[X3][Gly(N-piperonyl)][X3][N(4-MeOBn)Gly][X11]KKMK-NH2 / II: H-[X3][Gly(N-piperonyl)][X3][N(4-MeOBn)Gly][X11]KKM; amide I:9-II:C; configuration not given here),Active
2,COc1ccc(CN(CC(=O)N(CC(=O)NC(CCCCN)C(=O)NC(CCCCN)C(=O)NC(CCSC)C(=O)NCCCCC(NC(=O)C(CCSC)NC(=O)C(CCCCN)NC(=O)C(CCCCN)NC(=O)CN(C(=O)CN(Cc2ccc(OC)cc2)C(=O)CN(C(=O)CN(Cc2ccc3c(c2)OCO3)C(=O)CNC(C)c2ccccc2)C(C)c2ccccc2)C2CC2)C(N)=O)C2CC2)C(=O)CN(C(=O)CN(Cc2ccc3c(c2)OCO3)C(=O)CNC(C)c2ccccc2)C(C)c2ccccc2)cc1 (configuration not stated) (I: H-[X3][Gly(N-piperonyl)][X3][N(4-MeOBn)Gly][NcPrGly]KKMK-NH2 / II: H-[X3][Gly(N-piperonyl)][X3][N(4-MeOBn)Gly][NcPrGly]KKM; amide I:9-II:C; configuration not given here),Active
3,COc1ccc(CN(CC(=O)N2CCCC2C(=O)NC(CCCCN)C(=O)NC(CCCCN)C(=O)NC(CCSC)C(=O)NCCCCC(NC(=O)C(CCSC)NC(=O)C(CCCCN)NC(=O)C(CCCCN)NC(=O)C2CCCN2C(=O)CN(Cc2ccc(OC)cc2)C(=O)CN(C(=O)CN(Cc2ccc3c(c2)OCO3)C(=O)CNC(C)c2ccccc2)C(C)c2ccccc2)C(N)=O)C(=O)CN(C(=O)CN(Cc2ccc3c(c2)OCO3)C(=O)CNC(C)c2ccccc2)C(C)c2ccccc2)cc1 (configuration not stated) (I: H-[X3][Gly(N-piperonyl)][X3][N(4-MeOBn)Gly]PKKMK-NH2 / II: H-[X3][Gly(N-piperonyl)][X3][N(4-MeOBn)Gly]PKKM; amide I:9-II:C; configuration not given here),Active
4,COc1ccc(CN(CC(=O)NC(CC(=O)O)C(=O)NC(CCCCN)C(=O)NC(CCCCN)C(=O)NC(CCSC)C(=O)NCCCCC(NC(=O)C(CCSC)NC(=O)C(CCCCN)NC(=O)C(CCCCN)NC(=O)C(CC(=O)O)NC(=O)CN(Cc2ccc(OC)cc2)C(=O)CN(C(=O)CN(Cc2ccc3c(c2)OCO3)C(=O)CNC(C)c2ccccc2)C(C)c2ccccc2)C(N)=O)C(=O)CN(C(=O)CN(Cc2ccc3c(c2)OCO3)C(=O)CNC(C)c2ccccc2)C(C)c2ccccc2)cc1 (configuration not stated) (I: H-[X3][Gly(N-piperonyl)][X3][N(4-MeOBn)Gly]DKKMK-NH2 / II: H-[X3][Gly(N-piperonyl)][X3][N(4-MeOBn)Gly]DKKM; amide I:9-II:C; configuration not given here),inactive
5,COc1ccc(CN(CC(=O)NC(Cc2ccc(O)cc2)C(=O)NC(CCCCN)C(=O)NC(CCCCN)C(=O)NC(CCSC)C(=O)NCCCCC(NC(=O)C(CCSC)NC(=O)C(CCCCN)NC(=O)C(CCCCN)NC(=O)C(Cc2ccc(O)cc2)NC(=O)CN(Cc2ccc(OC)cc2)C(=O)CN(C(=O)CN(Cc2ccc3c(c2)OCO3)C(=O)CNC(C)c2ccccc2)C(C)c2ccccc2)C(N)=O)C(=O)CN(C(=O)CN(Cc2ccc3c(c2)OCO3)C(=O)CNC(C)c2ccccc2)C(C)c2ccccc2)cc1 (configuration not stated) (I: H-[X3][Gly(N-piperonyl)][X3][N(4-MeOBn)Gly]YKKMK-NH2 / II: H-[X3][Gly(N-piperonyl)][X3][N(4-MeOBn)Gly]YKKM; amide I:9-II:C; configuration not given here),Active
6,COc1ccc(CN(CC(=O)N(CC(=O)N[C@@H](CCCCN)C(=O)N[C@H](CCCCN)C(=O)N[C@@H](CCSC)C(=O)NCCCC[C@H](NC(=O)[C@H](CCSC)NC(=O)[C@@H](CCCCN)NC(=O)[C@H](CCCCN)NC(=O)CN(Cc2ccc3c(c2)OCO3)C(=O)CN(Cc2ccc(OC)cc2)C(=O)CN(C(=O)CN(Cc2ccc3c(c2)OCO3)C(=O)CN[C@H](C)c2ccccc2)[C@H](C)c2ccccc2)C(N)=O)Cc2ccc3c(c2)OCO3)C(=O)CN(C(=O)CN(Cc2ccc3c(c2)OCO3)C(=O)CN[C@H](C)c2ccccc2)[C@H](C)c2ccccc2)cc1 (I: H-[Nrpe][Gly(N-piperonyl)][Nrpe][N(4-MeOBn)Gly][Gly(N-piperonyl)]K[dK]MK-NH2 / II: H-[Nrpe][Gly(N-piperonyl)][Nrpe][N(4-MeOBn)Gly][Gly(N-piperonyl)]K[dK]M; amide I:9-II:C),Active
7,CCC(C)CN(CC(=O)NC(CCCCN)C(=O)NC(CCCCN)C(=O)NC(CCSC)C(=O)NCCCCC(NC(=O)C(CCSC)NC(=O)C(CCCCN)NC(=O)C(CCCCN)NC(=O)CN(CC(C)CC)C(=O)CN(Cc1ccc(OC)cc1)C(=O)CN(C(=O)CN(Cc1ccc2c(c1)OCO2)C(=O)CNC(C)c1ccccc1)C(C)c1ccccc1)C(N)=O)C(=O)CN(Cc1ccc(OC)cc1)C(=O)CN(C(=O)CN(Cc1ccc2c(c1)OCO2)C(=O)CNC(C)c1ccccc1)C(C)c1ccccc1 (configuration not stated) (I: H-[X3][Gly(N-piperonyl)][X3][N(4-MeOBn)Gly][X10]KKMK-NH2 / II: H-[X3][Gly(N-piperonyl)][X3][N(4-MeOBn)Gly][X10]KKM; amide I:9-II:C; configuration not given here),Active
8,COc1ccc(CN(CC(=O)N(CC(=O)NC(CCCCN)C(=O)NC(CCCCN)C(=O)NC(CCSC)C(=O)NCCCCC(NC(=O)C(CCSC)NC(=O)C(CCCCN)NC(=O)C(CCCCN)NC(=O)CN(C(=O)CN(Cc2ccc(OC)cc2)C(=O)CN(C(=O)CN(Cc2ccc3c(c2)OCO3)C(=O)CNC(C)c2ccccc2)C(C)c2ccccc2)c2nccs2)C(N)=O)c2nccs2)C(=O)CN(C(=O)CN(Cc2ccc3c(c2)OCO3)C(=O)CNC(C)c2ccccc2)C(C)c2ccccc2)cc1 (configuration not stated) (I: H-[X3][Gly(N-piperonyl)][X3][N(4-MeOBn)Gly][X7]KKMK-NH2 / II: H-[X3][Gly(N-piperonyl)][X3][N(4-MeOBn)Gly][X7]KKM; amide I:9-II:C; configuration not given here),Active
9,COc1ccc(CN(CC(=O)N(C)CC(=O)NC(CCCCN)C(=O)NC(CCCCN)C(=O)NC(CCSC)C(=O)NCCCCC(NC(=O)C(CCSC)NC(=O)C(CCCCN)NC(=O)C(CCCCN)NC(=O)CN(C)C(=O)CN(Cc2ccc(OC)cc2)C(=O)CN(C(=O)CN(Cc2ccc3c(c2)OCO3)C(=O)CNC(C)c2ccccc2)C(C)c2ccccc2)C(N)=O)C(=O)CN(C(=O)CN(Cc2ccc3c(c2)OCO3)C(=O)CNC(C)c2ccccc2)C(C)c2ccccc2)cc1 (configuration not stated) (I: H-[X3][Gly(N-piperonyl)][X3][N(4-MeOBn)Gly][Sar]KKMK-NH2 / II: H-[X3][Gly(N-piperonyl)][X3][N(4-MeOBn)Gly][Sar]KKM; amide I:9-II:C; configuration not given here),Active
10,CCC(C)N(CC(=O)NC(CCCCN)C(=O)NC(CCCCN)C(=O)NC(CCSC)C(=O)NCCCCC(NC(=O)C(CCSC)NC(=O)C(CCCCN)NC(=O)C(CCCCN)NC(=O)CN(C(=O)CN(Cc1ccc(OC)cc1)C(=O)CN(C(=O)CN(Cc1ccc2c(c1)OCO2)C(=O)CNC(C)c1ccccc1)C(C)c1ccccc1)C(C)CC)C(N)=O)C(=O)CN(Cc1ccc(OC)cc1)C(=O)CN(C(=O)CN(Cc1ccc2c(c1)OCO2)C(=O)CNC(C)c1ccccc1)C(C)c1ccccc1 (configuration not stated) (I: H-[X3][Gly(N-piperonyl)][X3][N(4-MeOBn)Gly][X6]KKMK-NH2 / II: H-[X3][Gly(N-piperonyl)][X3][N(4-MeOBn)Gly][X6]KKM; amide I:9-II:C; configuration not given here),Active
11,COc1ccc(CN(CC(=O)N(CCOc2ccccc2)CC(=O)NC(CCCCN)C(=O)NC(CCCCN)C(=O)NC(CCSC)C(=O)NCCCCC(NC(=O)C(CCSC)NC(=O)C(CCCCN)NC(=O)C(CCCCN)NC(=O)CN(CCOc2ccccc2)C(=O)CN(Cc2ccc(OC)cc2)C(=O)CN(C(=O)CN(Cc2ccc3c(c2)OCO3)C(=O)CNC(C)c2ccccc2)C(C)c2ccccc2)C(N)=O)C(=O)CN(C(=O)CN(Cc2ccc3c(c2)OCO3)C(=O)CNC(C)c2ccccc2)C(C)c2ccccc2)cc1 (configuration not stated) (I: H-[X3][Gly(N-piperonyl)][X3][N(4-MeOBn)Gly][X9]KKMK-NH2 / II: H-[X3][Gly(N-piperonyl)][X3][N(4-MeOBn)Gly][X9]KKM; amide I:9-II:C; configuration not given here),Active
12,COc1ccc(CN(CC(=O)N(CC(=O)NC(CCCCN)C(=O)NC(CCCCN)C(=O)NC(CCSC)C(=O)NCCCCC(NC(=O)C(CCSC)NC(=O)C(CCCCN)NC(=O)C(CCCCN)NC(=O)CN(C(=O)CN(Cc2ccc(OC)cc2)C(=O)CN(C(=O)CN(Cc2ccc3c(c2)OCO3)C(=O)CNC(C)c2ccccc2)C(C)c2ccccc2)C(C)c2ccccc2)C(N)=O)C(C)c2ccccc2)C(=O)CN(C(=O)CN(Cc2ccc3c(c2)OCO3)C(=O)CNC(C)c2ccccc2)C(C)c2ccccc2)cc1 (configuration not stated) (I: H-[X3][Gly(N-piperonyl)][X3][N(4-MeOBn)Gly][X3]KKMK-NH2 / II: H-[X3][Gly(N-piperonyl)][X3][N(4-MeOBn)Gly][X3]KKM; amide I:9-II:C; configuration not given here),Active
